Columns and labels:
[1] = Selectivity index, ratio of CC50 for human MT4 cells to EC50 for HIV-1 NL4-3 infected in MT4 cells; assay type: toxicity, cell-based; details: read-out: Ratio CC50/EC50
[2] = tested on: Human immunodeficiency virus 1; assay: Antiviral activity against HIV-1 NL4-3 infected in MT4 cells assessed as viral replication measured on day 4 post infection by ELISA; assay type: functional, organism-based; details: Human immunodeficiency virus 1, NL4-3, MT4, 96 h
In short: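 HIV-1 NL4-3 at MOI 0.001 infects MT4 cells in the presence of graded compound concentrations. Fresh medium with compound is added 48 h after infection to keep the cells growing. On day 4 post-infection, replication is read by p24 ELISA.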

MT4 = assay: Cytotoxicity against human MT4 cells by cellTiterGlo assay; assay type: cell-based
In short: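 MT4 cells are cultured in parallel with the antiviral assay and treated with compounds. Viability is read with CellTiter-Glo luminescent reagent, which quantifies ATP in metabolically active cells. CC50, the concentration reducing viable cells by 50%, is calculated from the dose-response curve.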

SMILES	selectivity ratio [1]	EC50 [2] [nM]	CC50 (MT4) [nM]
C=C(C)[C@]12C[C@@H](COC(=O)c3ccccc3)[C@]34OC5(CCCCCCC[C@H](C)[C@@H]6[C@@H]3[C@]3(O[C@]6(C)OC3=O)[C@H](O)[C@@]3(CO)O[C@H]3[C@H]4[C@H]1O5)O2	≥ 41	330	≥ 13800
C=C(C)[C@]12C[C@@H](C)[C@]34O[C@]5(CCCCCCC[C@H](C)[C@@H]6[C@@H]3[C@]3(O[C@]6(C)OC3=O)[C@H](O)[C@@]3(CO)O[C@H]3[C@H]4[C@H]1O5)O2	≥ 16	1120	≥ 18300
C=C(C)[C@]12C[C@@H](C)[C@@]34OC5(CCCCCCC[C@@H](C)[C@H]6[C@H](C)[C@H](OC(=O)c7ccccc7)[C@@](O)([C@H](O)[C@@]7(CO)O[C@H]7[C@H]3[C@H]1O5)[C@@H]64)O2	≥ 14300	1.1	≥ 15700
C=C(C)[C@@]1(O)[C@H](OC(=O)/C=C/C=C/CCCCCCCCC)[C@@H]2[C@@H]3O[C@]3(CO)[C@@H](O)[C@]3(O)C(=O)C(C)=C[C@H]3[C@@]2(O)[C@H](C)[C@H]1OC(C)=O	≥ 345	44	≥ 15200
C=C(C)[C@]12C[C@@H](C)[C@@]34O[C@](CCCCCCCCC)(O[C@@H]1[C@@H]3[C@@H]1O[C@]1(CO)[C@@H](O)[C@]1(O)C(=O)C(C)=C[C@H]14)O2 [SIMPLEXIN]	≥ 400	47	≥ 18800
C=C(C)[C@]1(O)C[C@@H](C)[C@@]2(O)[C@H]([C@H]1OC(=O)/C=C/C=C/CCCCCCCCC)[C@@H]1O[C@]1(CO)[C@@H](O)[C@]1(O)C(=O)C(C)=C[C@H]12	≥ 281	59	≥ 16600
C=C(C)[C@]1(O)C[C@@H](C)[C@@]2(O)[C@H]([C@H]1OC(=O)/C=C/C=C/CCCCCCCCC)[C@H](O)[C@@](O)(CO)[C@@H](O)[C@]1(O)C(=O)C(C)=C[C@H]12	≥ 100	44	≥ 4400
C=C(C)[C@]12C[C@@H](COC(=O)c3ccccc3)[C@]34OC5(CCCCCCC[C@H](C)[C@@H]6[C@@H]3[C@]3(O[C@]6(C)OC3=O)[C@H](O)[C@@]3(COC(=O)CCCCCCC/C=C\C/C=C\CCCCC)O[C@H]3[C@H]4[C@H]1O5)O2	≥ 1	6710	≥ 10800
C=C(C)[C@@]12OC3(/C=C/C=C/CCCCCCCCCC)O[C@@H]1[C@@H]1[C@@H]4O[C@]4(CO)[C@@H](O)[C@]4(O)C(=O)C(C)=C[C@H]4[C@@]1(O3)[C@H](C)[C@H]2OC(C)=O	≥ 392	39	≥ 15300
C=C(C)[C@]12C[C@@H](COC(=O)c3ccccc3)[C@@]34OC5(CCCCCCC[C@@H](C)[C@H]6[C@H](C)C(=O)[C@@](O)([C@H](O)[C@@]7(CO)O[C@H]7[C@H]3[C@H]1O5)[C@@H]64)O2	≥ 318	48	≥ 15300
C=C(C)[C@]12C[C@@H](COC(=O)c3ccccc3)[C@@]34OC5(O[C@@H]1[C@@H]3[C@@H]1O[C@]1(CO)[C@@H](O)[C@@]1(O)[C@H]4[C@H]([C@H](C)[C@@H]1OC(=O)c1ccccc1)[C@H](C)C[C@@H](OC(=O)c1ccccc1)CCCC[C@H]5O)O2	≥ 15300	0.73	≥ 11200
C=C(C)[C@]12C[C@@H](COC(=O)c3ccccc3)[C@@]34OC5(O[C@@H]1[C@@H]3[C@@H]1O[C@]1(CO)[C@@H](O)[C@@]1(O)[C@H]4[C@H]([C@H](C)[C@@H]1OC(=O)c1ccccc1)[C@H](C)CCCCCC[C@H]5O)O2	≥ 21500	0.06	≥ 1290
C=C(C)[C@]12C[C@@H](COC(=O)c3ccccc3)[C@@]34OC5(O[C@@H]1[C@@H]3[C@@H]1O[C@]1(COC(=O)c1ccccc1)[C@@H](O)[C@@]1(O)[C@H]4[C@H]([C@H](C)[C@@H]1O)[C@H](C)CCCCCC[C@H]5O)O2	≥ 13200	0.98	≥ 12900
C=C(C)[C@]12C[C@@H](COC(C)=O)[C@@]34OC5(O[C@@H]1[C@@H]3[C@@H]1O[C@]1(CO)[C@@H](O)[C@@]1(O)[C@H]4[C@H]([C@H](C)[C@@H]1OC(=O)c1ccccc1)[C@H](C)C[C@@H](OC(=O)c1ccccc1)CCCC[C@H]5O)O2	≥ 12900	0.93	≥ 12000
C=C(C)[C@]12C[C@@H](C)[C@@]34OC(/C=C/C=C/CCCCCCCCCC)(O[C@@H]1[C@@H]3[C@@H]1O[C@]1(CO)[C@@H](O)[C@]1(O)C(=O)C(C)=C[C@H]14)O2	≥ 1280	13	≥ 16700
Cc1cn([C@H]2C[C@H](N=[N+]=[N-])[C@@H](CO)O2)c(=O)[nH]c1=O [ZIDOVUDINE]			≥ 3740
C=C(C)[C@@]12O[C@@]3(/C=C/C=C/CCCCCCCCC)O[C@@H]1[C@@H]1[C@@H]4O[C@]4(CO)[C@@H](O)[C@]4(O)C(=O)C(C)=C[C@H]4[C@@]1(O3)[C@H](C)[C@H]2OC(C)=O	≥ 1300	12	≥ 15600
C=C(C)[C@@]12OC3(/C=C/C=C/CCCCCCCCCC)O[C@@H]1[C@@H]1[C@@H]4O[C@]4(CO)[C@@H](O)[C@]4(O)C(=O)C(C)=C[C@H]4[C@@]1(O3)[C@H](C)[C@H]2O	≥ 135	120	≥ 16300
C=C(C)[C@]12C[C@@H](C)[C@@]34O[C@](/C=C/C=C/CCCCCCCCC)(O[C@@H]1[C@@H]3[C@@H]1O[C@]1(CO)[C@@H](O)[C@]1(O)C(=O)C(C)=C[C@H]14)O2	≥ 5380	2.6	≥ 14000
C=C(C)[C@]12C[C@@H](COC(=O)c3ccccc3)[C@]34OC5(CCCCCCC[C@H](C)[C@@H]6[C@@H]3[C@]3(O[C@]6(C)OC3=O)[C@H](O)[C@@]3(COC(=O)CCCCCCCCCCCCCCC)O[C@H]3[C@H]4[C@H]1O5)O2	≥ 18	590	≥ 11100
